Data: ChEMBL document CHEMBL1125654, “New inhibitors of human renin that contain novel replacements at the P2 site” (J Med Chem, 1991)

Experiments:
[1] = solubility in phosphate buffer at pH 7.4; assay type: physicochemical
[2] = target: T1, Renin (Homo sapiens, UniProt P00797); experiment: Inhibitory activity against monkey plasma renin.; assay type: cell-free, Cercopithecidae; details: target entry is the homologue from another species
T1 sequence (P00797 whole entry): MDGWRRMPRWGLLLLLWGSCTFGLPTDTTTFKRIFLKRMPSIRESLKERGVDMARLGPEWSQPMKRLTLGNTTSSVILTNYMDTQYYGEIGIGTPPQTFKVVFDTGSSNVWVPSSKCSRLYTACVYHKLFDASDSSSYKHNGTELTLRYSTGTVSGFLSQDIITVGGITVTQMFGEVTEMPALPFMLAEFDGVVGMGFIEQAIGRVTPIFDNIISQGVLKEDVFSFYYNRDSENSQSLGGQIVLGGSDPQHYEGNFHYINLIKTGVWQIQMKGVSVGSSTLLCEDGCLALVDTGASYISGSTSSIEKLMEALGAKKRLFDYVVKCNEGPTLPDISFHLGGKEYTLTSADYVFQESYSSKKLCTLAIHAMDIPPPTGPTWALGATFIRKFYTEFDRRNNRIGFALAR
In short: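 Plasma from salt-depleted, furosemide-treated monkeys (native renin and angiotensinogen) incubated with maleate buffer (pH 6.0), PMSF and inhibitor in DMSO for 60 min at 37 °C. Plasma renin activity was 3–8 ng AI/mL per h. Percent inhibition was taken vs DMSO vehicle tubes, and IC50 from six concentrations by nonlinear regression.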

[3] = target: T1, Renin; experiment: Inhibitory activity against human plasma renin; assay type: cell-free
[4] = Partition coefficient (logD7.4); details: octanol/water
[5] = target: T2, Cathepsin D (Bos taurus) (UniProt P80209); experiment: (§1) Inhibitory activity against bovine cathepsin D was determined; details: concentration not given here
T2 sequence (whole entry): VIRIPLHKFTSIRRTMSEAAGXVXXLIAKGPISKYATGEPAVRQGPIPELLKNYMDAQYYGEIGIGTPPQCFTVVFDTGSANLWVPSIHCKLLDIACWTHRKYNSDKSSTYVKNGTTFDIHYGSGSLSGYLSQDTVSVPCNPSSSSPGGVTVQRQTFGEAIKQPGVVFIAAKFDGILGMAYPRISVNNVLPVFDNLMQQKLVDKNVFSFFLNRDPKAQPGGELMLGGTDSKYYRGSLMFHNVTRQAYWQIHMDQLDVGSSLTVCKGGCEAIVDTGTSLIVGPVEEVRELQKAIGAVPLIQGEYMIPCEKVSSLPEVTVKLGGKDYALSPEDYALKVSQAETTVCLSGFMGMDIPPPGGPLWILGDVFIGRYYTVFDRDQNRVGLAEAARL
In short: (§2)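 Bovine cathepsin D activity assayed in duplicate as hydrolysis of bovine hemoglobin (2× crystallized) at pH 3.2, 37 °C. Net absorbance at 280 nm read in acid-precipitated supernatants of inhibited vs uninhibited controls. IC50 from six inhibitor concentrations by nonlinear regression.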

[6] = target: T3, Renin (Homo sapiens) (UniProt P00797); experiment: Inhibitory activity against monkey plasma renin was determined at 10e-5 M concentration; assay type: cell-free; details: Cercopithecidae, target entry is the homologue from another species
T3 sequence (whole entry): T1 sequence (P00797 whole entry)
In short: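 Angiotensin I generated from monkey plasma (native renin and angiotensinogen) with maleate buffer pH 6.0, PMSF and inhibitor in DMSO, 60 min at 37 °C. Percent inhibition estimated against DMSO vehicle control tubes. Plasma renin activity 3–8 ng AI/mL per h.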

[7] = target: T4, Cathepsin D (Bos taurus, UniProt P80209); experiment: Inhibitory activity against bovine Cathepsin D was determined; in short: as §2
T4 sequence (P80209 whole entry): T2 sequence (whole entry)

[8] = target: T4, Cathepsin D; experiment: as §1; in short: as §2
[9] = target: T1, Renin; experiment: Inhibitory activity against human plasma renin; G means not measured; assay type: cell-free

| SMILES | IC50 [2] | IC50 [3] | logD ([4]; pH 7.4, logD) | other results |
| --- | --- | --- | --- | --- |
| C/N=C(\S)NCCCCC(NC(=O)C(Cc1cccc2ccccc12)Cc1cccc2ccccc12)C(=O)NC(CC(C)C)[C@@H](O)CC(=O)NC(CC(C)C)C(=O)NCc1ccccc1 (some centres not stated) | 99 nM | 60 nM | 6.7 | solubility [1]: < 10 µg/mL |
| CC(=O)NCC#CCC(NC(=O)C(Cc1cccc2ccccc12)Cc1cccc2ccccc12)C(=O)NC(CC1CCCCC1)[C@@H](O)CC(=O)N1CCOC(CCN)C1 (some centres not stated) | 9 nM |  |  | inhibition [5]: 0.3% |
| NCCC1CN(C(=O)C[C@H](O)C(CC2CCCCC2)NC(=O)C(CC#CC/N=C(/N)N[N+](=O)[O-])NC(=O)C(Cc2cccc3ccccc23)Cc2cccc3ccccc23)CCO1 (some centres not stated) |  |  |  | inhibition [5]: 0.7% |
| CCC(C)CNC(=O)C[C@H](O)C(CC(C)C)NC(=O)C(CCCCNP(=O)(Oc1ccccc1)Oc1ccccc1)NC(=O)C(Cc1cccc2ccccc12)Cc1cccc2ccccc12 (some centres not stated) |  | 740 nM |  | logD ([4]; pH 7.4): 7.88; inhibition [6]: 48% |

Second part, led by results:

| IC50 [2] | IC50 [3] | logD ([4]; pH 7.4, logD) | SMILES | other results |
| --- | --- | --- | --- | --- |
|  | 3000 nM | 6.7 | CCC(C)CNC(=O)C[C@H](O)C(CC(C)C)NC(=O)C(CCCCNS(=O)(=O)c1ccc(C)cc1)NC(=O)C(Cc1cccc2ccccc12)Cc1cccc2ccccc12 (some centres not stated) | inhibition [6]: 48% |
| 23 nM | 13 nM | 5.71 | CCC(C)CNC(=O)C[C@H](O)C(CC(C)C)NC(=O)C(CCCC/N=C(/S)NC)NC(=O)C(Cc1cccc2ccccc12)Cc1cccc2ccccc12 (some centres not stated) | solubility [1]: < 10 µg/mL; IC50 [7]: 781 nM |
| 4.6 nM |  | 5.32 | CCC(C)CNC(=O)C[C@H](O)C(CC(C)C)NC(=O)C(CC#CCNC(C)=O)NC(=O)C(Cc1cccc2ccccc12)Cc1cccc2ccccc12 (stereo in doubt; 55a) | IC50 [8]: 78 nM; IC50 [9]: 2 nM |
